bCat KO growth: beta-catenin-lacking colon tumor cell growth suppression | hit rate 1.5% among 140,000 | viability, % at 10 µM | HCT116 beta-catenin knockout viability, CellTiter-Glo, 60 h; stronger effect = lower value;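 active means viability at or under a set limit, the compound median less 4 SD, cut at about 6% in these data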;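 further: 0% = Hyamine 1622 control at 20 µM and 100% = untreated cell control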
Calb biofilm kill: kills Candida albicans biofilms. C. albicans biofilm + clotrimazole, Alamar Blue. inhibition, % at 6 µM. hit rate 0.14% among 85,000;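 active means inhibition above 20%; inactive means inhibition below 20%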;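 further: preformed 24 hr biofilms exposed to compound for 48 hr; 0% = biofilm without compound and 100% = blank killed by clotrimazole plus chlorhexidine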
HUVEC prolif 384: blocks proliferation of human endothelial cells. HUVEC proliferation, CellTiter-Glo luminescence, 72 h; stronger effect = lower value. viability, % at 10 µM (by protocol). hit rate 1.1% among 86,000;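 active means viability at or below 30%; inactive means viability above 30%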;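 further: 100% = median luminescence of DMSO-only cell control wells on each plate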
H69AR growth 86K: growth inhibitors of human H69AR lung tumor cells; H69AR lung tumor viability, ATP luminescence, 72 h; stronger effect = lower value; viability, % at 10 µM; hit rate 6% among 85,000; AID 598;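 active means viability at or below 40%; inactive means viability above 40%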;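 further: multidrug resistant small cell line overexpressing MRP-1 efflux transporter; 100% = mean luminescence of untreated control wells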
HCT116 PTEN-null: growth suppressors of cells with PTEN tumor suppressor deletion. HCT116 PTEN-null viability, CellTiter-Glo, 60 h; stronger effect = lower value. viability, % at 10 µM. hit rate 1.2% among 140,000. AID 827;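 active means viability at or below a set limit, 4 SD under the median of all tested compounds, cut at about 3.7% in these data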;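 further: PTEN knockout HCT116 line with beta catenin targeted HCT116 as companion control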
Fibroblast inh: blocks proliferation of human lung fibroblasts. hit rate 1.1% among 85,000. LL 47 human lung fibroblast viability, ATP luminescence; stronger effect = lower value. viability, % at 10 µM;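 active means viability at or below 50% in the single dose screen; inactive means viability above 50%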;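 further: compound exposure lasted 72 h before the ATP readout; 100% = median luminescence of untreated cell-only wells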
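Assay system: human lung fibroblast line LL 47, low passage. Input: 1,150 fibroblasts seeded per well. Times: overnight cell rest, 72 h compound treatment at 37 °C. Evaluation: % viability of median cell-only signal. Technique: luminescent ATP detection, CellTiter-Glo. Control set: cell-only wells, no compound.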
* = called active by the depositor; · = no result given. This excerpt belongs to a sample that is enriched for hits.

SMILES	bCat KO growth	Calb biofilm kill	HUVEC prolif 384	H69AR growth 86K	HCT116 PTEN-null	Fibroblast inh
COc1ccc2nc(/N=C/c3c(C)[nH]n(-c4ccc(C)cc4)c3=O)sc2c1	62.6	·	·	·	57.9	·
COc1cc(C2C(C#N)=C(N)Oc3cc(C)n(Cc4ccccn4)c(=O)c32)cc2c1OCO2 (stereo not given)	·	8.5	102.9	80.5	·	92.7
Cc1ccsc1C1Nc2ccc3ncccc3c2C2=C1C(=O)CCC2 (stereo not given)	83.7	·	·	·	76.5	·
COc1cc(C(=O)NCc2ccc(-c3nc4ccccc4s3)cc2)cc(OC)c1OC	41.2	·	·	·	49.1	·
CCOC(=O)C1=C(CSCc2ccccc2)NC(=O)NC1c1cc(C)ccc1C (stereo not given)	52.7	5.0	93.6	31.6*	48.6	97.7
O=C(COc1cccc(Cl)c1)Nc1ccc2c(c1)CCC2	94.5	·	·	·	95.9	·
CC1=Nc2nc(N3CCCCC3)c(C#N)c3c4c(nc(c23)N1)N(c1ccc(C(C)C)cc1)C(=O)C4	71.2	·	·	·	84.2	·
CCN1C=CC(=C2C(=O)c3ccccc3C2=O)C=C1	49.7	10.7	61.2	27.1*	57.4	68.7
Cc1cc2ccccc2n2c(SCC(=O)Nc3ccc(S(=O)(=O)N4CCC(C)CC4)cc3)nnc12	76.9	·	·	·	73.8	·
CCc1ccc(N2C(=O)c3sc4nnc(C)c(=O)n4c3C2=O)cc1	92.8	3.8	89.6	81.8	87.9	101.7
COc1ccc(CN(Cc2cc3ccc(C)cc3[nH]c2=O)Cc2nnnn2C2CCCC2)cc1	59.6	2.5	67.4	24.9*	38.6	91.9
Cn1c(=O)c2c(ncn2CC(=O)N/N=C/C(Br)=C/c2ccccc2)n(C)c1=O	2.4*	·	·	·	2.6*	·
c1ccc(N(c2ccccc2)c2nc(N3CCCC3)nc(-n3ccnc3)n2)cc1	56.7	3.5	44.0	20.1*	47.7	63.5
CCOC(=O)c1sc(=NC(=O)c2ccc(OC)c(OC)c2)n(C)c1C	84.7	-5.2	77.3	20.3*	67.4	97.3
CS(=O)(=O)N(CC(O)Cn1c2ccccc2c2ccccc21)c1ccccc1 (stereo not given)	81.3	7.8	80.8	30.4*	77.2	89.1
COc1ccc(C(=O)N/N=C/c2cc3ccccc3[nH]c2=S)cc1	46.5	·	·	·	56.1	·
O=C(c1ccccc1)c1c2c(cc3sc4ccccc4[n+]13)-c1cccc3cccc-2c13	2.1*	·	·	·	2.3*	·
CCN(CC)CCCNC(=O)c1cc(-c2ccc(O)cc2)on1	89.8	3.5	88.4	91.1	93.2	94.3
Cc1ccc(C(CC(=O)O)Nc2nc(N3CCOCC3)nc(N3CCOCC3)n2)cc1 (stereo not given)	98.5	-2.6	90.4	100.7	93.9	101.8
O=C(Nc1cccc(Cl)c1)N1CCN2C(=O)c3ccccc3C12c1ccccc1 (stereo not given)	80.3	2.4	82.3	84.5	61.2	81.9
O=C(COC(=O)c1cnc(Cl)c(Cl)c1)Nc1ccc(S(=O)(=O)N2CCCC2)cc1	93.8	·	·	·	103.6	·
O=C(N/N=C/c1sc2ccccc2c1O)c1ccccc1	4.0*	·	·	·	3.7*	·
CCC(Sc1nc2cc3c(cc2c(=O)n1Cc1ccco1)OCO3)C(=O)Nc1ccccc1OC (stereo not given)	6.1	-0.3	25.3*	7.6*	20.2	55.2
CCOc1cccc(C(=O)Nc2ccccc2N2CCN(C(=O)C(C)C)CC2)c1	67.5	9.4	91.9	80.9	68.1	99.0
CN(C)CCNc1ncnc2c1sc1nc(N3CCOCC3)c3c(c12)CC(C)(C)SC3	1.7*	6.4	16.6*	94.0	1.8*	16.1*
SMILES	bCat KO growth	Calb biofilm kill	HUVEC prolif 384	H69AR growth 86K	HCT116 PTEN-null	Fibroblast inh
Cc1ccc2nc(NCC(=O)O)nc(-c3ccccc3)c2c1	99.6	·	·	·	100.7	·
Cn1c(Oc2ccc3c(c2)OCO3)nc2c1c(=O)n(Cc1ccccc1)c(=O)n2C	74.0	8.1	100.5	69.6	67.7	111.1
Cc1cc(C)c(S(=O)(=O)N2CCC(C(=O)NCc3ccc(Cl)cc3Cl)CC2)c(C)c1	74.8	69.0*	83.3	99.7	79.8	95.0
COc1ccc(N=c2ssnc2Cl)cc1	93.9	6.2	91.9	1.3*	99.8	63.4
CC1CCCCN1C(=O)CSc1nnc(-c2c[nH]c3ccccc23)o1 (stereo not given)	96.9	4.1	101.8	21.7*	99.6	100.9
CCC(=O)/C=C1/Sc2ccccc2N1CC	80.8	7.4	96.6	97.3	88.3	97.4
O=C(Cc1cccs1)NCc1cccs1	95.6	6.0	90.4	107.5	84.2	101.9
Nc1nc(-c2ccco2)c(-c2ccco2)s1	112.0	6.1	88.1	96.9	105.8	·
COc1ccc(-c2oc(NC(=O)CSc3ncn[nH]3)c(C#N)c2-c2ccc(OC)cc2)cc1	26.4	3.0	70.1	29.0*	34.3	90.0
Cc1ccnc(N/C=C(\C#N)c2nc(-c3cccc(Br)c3)cs2)c1	68.3	·	·	·	39.3	·
Cc1cc(N(C)Cc2ccccc2)nc(-c2ccccc2)n1	34.0	8.2	62.9	24.0*	50.7	80.3
N=c1c2c(-c3ccccc3)c(-c3ccccc3)n(Cc3ccco3)c2ncn1CCN1CCOCC1	1.2*	4.4	18.5*	35.7*	1.6*	47.0*
CCN1/C(=C/C=C/C=C/c2sc3ccccc3[n+]2CC)Sc2ccccc21	1.2*	·	·	·	1.7*	·
COc1ccccc1C(=O)N/C(=C\c1ccc2c(c1)OCO2)C(=O)NCCc1nc2ccccc2[nH]1	102.2	·	·	·	91.5	·
CC(C)N1C(=O)/C(=C/c2nc3ccccc3c(=O)n2-c2ccccc2)c2ccccc21	2.5*	·	·	·	2.1*	·
Cn1nc(-c2ccc(Cl)cc2)c2cc(C(=O)NCC3CCCO3)sc21 (stereo not given)	53.3	-3.9	75.7	51.4	58.4	79.1
CC(C)C[C@@H]1NC(=O)[C@H](Cc2ccc(O)cc2)NC(=O)[C@H](CCC(N)=O)NC(=O)c2cc([N+](=O)[O-])cc(I)c2NCC[C@@H](C(N)=O)NC1=O	90.6	·	·	·	91.4	·
CCOC(=O)C1=C(O)/C(=C/c2cn(CC(=O)N3CCCC3)c3ccccc23)SC1=Nc1ccccc1	65.4	4.7	61.0	11.5*	54.0	56.0
CC1(C)Cc2c(c(N3CCOCC3)nc3sc4c(=O)[nH]cnc4c23)CS1	88.5	-3.3	64.6	42.7	84.0	92.6
Cc1ccccc1C(=O)Nc1cccc(NC(=O)c2ccc(-c3ccc(Br)cc3)o2)c1	3.7*	3.9	64.4	21.5*	5.2	52.0
COC(=O)c1cc(OC)c(OC)cc1NC(=O)c1ccc(C)cc1	72.6	8.5	68.3	16.2*	71.0	94.0
COc1ccc(/C=c2\s/c(=C/C(=O)c3ccc(C)cc3)[nH]c2=O)cc1OC	56.7	·	·	·	34.1	·
O=c1c2c(nc3c(-c4cccc5ccccc45)c[nH]n13)CCC2	79.2	5.2	69.5	74.3	75.3	95.9
CCOC(=O)C1=C(O)/C(=C/c2ccc(CNC(=O)C(=O)Nc3ccc(C)cc3)o2)N=C1C	7.2	0.7	2.3*	36.2*	10.9	7.4*
O=c1c(-c2cc3ccccc3o2)[n+]([O-])c2ccccc2n1OCc1ccccn1	98.3	5.3	66.0	35.8*	93.7	94.5
